Assay results from publication PMC9284555 (Journal of Agricultural and Food Chemistry, 2022).

Assays:
[1] = assay type: in vivo, human; details: for relative intensity (EGCG = 1): LC-MS intensity in human plasma after ingestion of catechin-rich tea; for AUC0–6h / T1/2 / Tmax: human plasma, oral catechin-rich beverage (135 mg EGCG), mean ± SD, n = 10
In short: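 Ten healthy fasted men drank 350 mL of a beverage with 615 mg catechins (135 mg EGCG). Plasma was taken at 0.5–6 h, acid/ascorbate/EDTA-stabilised and stored at −80 °C. Samples went through solid-phase extraction with an ethyl gallate internal standard. Analytes were identified and quantified by Orbitrap LC–MS (calibration 1–500 ng/mL). Parameters came from noncompartmental analysis; mean ± SD.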

COMT = details: inhibition of COMT; cited from earlier work
SULT1A3 = details: inhibition of SULT1A3; cited from earlier work
SULT1A1 = details: inhibition of SULT1A1; cited from earlier work

Row | relative intensity (EGCG = 1) [1] | AUC0–6h [1] [nmol·h·L^–1] | T1/2 [1] [h] | Tmax [1] [h] | Compound | IC50 (COMT) [µM] | IC50 (SULT1A3) [µM] | IC50 (SULT1A1) [µM]
1 | 0.39 | 198.9 ± 23.8 | 1.5 ± 0.64 | 1.3 ± 0.26 | O=C(O[C@@H]1Cc2c(O)cc(O)cc2O[C@@H]1c1cc(O)c(O)c(O)c1)c1cc(O)c(O[C@@H]2O[C@H](C(=O)O)[C@@H](O)[C@H](O)[C@H]2O)c(O)c1 [EGCG-4″-glucuronide] | – | – | –
2 | 0.76 | 715.2 ± 127.1 | 3.9 ± 1.5 | 2.5 ± 0.60 | O=C(O[C@@H]1Cc2c(O)cc(O)cc2O[C@@H]1c1cc(O)c(O)c(O)c1)c1cc(O)c(OS(=O)(=O)O)c(O)c1 [EGCG-4″-sulfate] | – | – | –
3 | – | – | – | – | O=c1c(O)c(-c2ccc(O)c(O)c2)oc2cc(O)cc(O)c12 [quercetin] | 0.9 to 8.5 | 7 | 0.41 to 13

Row | Compound | relative intensity (EGCG = 1) [1] | AUC0–6h [1] [nmol·h·L^–1] | T1/2 [1] [h] | Tmax [1] [h] | IC50 (COMT) [µM] | IC50 (SULT1A3) [µM] | IC50 (SULT1A1) [µM]
4 | (E)GCG-dimethyl-sulfate [(E)GCG-diMe-sulfate] | 0.54 | – | – | – | – | – | –
